Test results as given in ChEMBL document CHEMBL1146303, “Spirodiketopiperazine-based CCR5 antagonists: Lead optimization from biologically active metabolite” (Bioorg Med Chem Lett, 2007).

How the values were obtained:
[1] = target: T1, C-C chemokine receptor type 5 (Homo sapiens, UniProt P51681); experiment: Antagonist activity at human CCR5 expressed in CHO cells assessed as inhibition of MIP-1-alpha-stimulated calcium mobilization; format: functional, cell-based
Summary of the method: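 Cells expressing human CCR5 (hCCR5/CHO) were stimulated with MIP-1α, and the rise in intracellular calcium was measured. Potency is reported as an IC50 for inhibition of the calcium response.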

[2] = target: T1, C-C chemokine receptor type 5; experiment: Displacement of [125I]MIP1-alpha from human CCR5 expressed in CHO cells; format: cell-based
[3] = system: Human immunodeficiency virus; experiment: Antiviral activity against HIV; format: functional, organism-based; conditions: Human immunodeficiency virus 1
[4] = system: Human immunodeficiency virus 1; experiment: Anti-infective activity against HIV1 BAL in MAGI CCR5+ cells; format: functional, organism-based; conditions: Human immunodeficiency virus 1, BAL
Cytochrome P450 3A4 = Cytochrome P450 3A4 (Homo sapiens, UniProt P08684); experiment: Inhibition of CYP3A4; format: ADME
[5] = Aqueous solubility at pH 6.8; format: physicochemical
[6] = Bioavailability in rat; format: ADME, organism-based; conditions: in vivo

T1 sequence (P51681 whole entry): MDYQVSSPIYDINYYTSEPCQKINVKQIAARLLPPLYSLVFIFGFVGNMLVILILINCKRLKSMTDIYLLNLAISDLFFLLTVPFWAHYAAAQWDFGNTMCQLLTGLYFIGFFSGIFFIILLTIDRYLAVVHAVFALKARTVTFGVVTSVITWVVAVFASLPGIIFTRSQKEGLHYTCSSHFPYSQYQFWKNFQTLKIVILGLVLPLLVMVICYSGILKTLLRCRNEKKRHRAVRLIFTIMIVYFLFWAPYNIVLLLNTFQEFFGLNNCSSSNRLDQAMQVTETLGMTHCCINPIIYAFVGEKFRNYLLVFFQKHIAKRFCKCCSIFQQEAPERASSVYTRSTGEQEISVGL
Chain of Cytochrome P450 3A4 (P08684 whole entry): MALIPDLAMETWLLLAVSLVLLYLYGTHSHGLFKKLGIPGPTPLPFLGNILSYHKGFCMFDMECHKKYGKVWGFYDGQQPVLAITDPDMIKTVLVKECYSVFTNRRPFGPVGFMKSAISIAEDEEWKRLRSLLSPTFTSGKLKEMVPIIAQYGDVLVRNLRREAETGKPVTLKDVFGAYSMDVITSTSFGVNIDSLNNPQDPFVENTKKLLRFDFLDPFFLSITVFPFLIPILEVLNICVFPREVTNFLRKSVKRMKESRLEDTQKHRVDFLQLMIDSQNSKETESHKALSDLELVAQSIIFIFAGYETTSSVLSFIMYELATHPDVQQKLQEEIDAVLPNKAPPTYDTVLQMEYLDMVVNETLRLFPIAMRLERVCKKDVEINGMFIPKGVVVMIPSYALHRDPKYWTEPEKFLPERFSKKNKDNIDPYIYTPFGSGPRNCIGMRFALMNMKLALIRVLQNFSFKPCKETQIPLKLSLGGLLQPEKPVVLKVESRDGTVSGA

| SMILES | IC50 [1] [nM] | IC50 [2] [nM] | bioavailability [6] [%] | IC50 [3] [nM] | IC50 [4] [nM] | IC50 (Cytochrome P450 3A4) [nM] | solubility [5] [µg/mL] | IC90 [3] [nM] |
| --- | --- | --- | --- | --- | --- | --- | --- | --- |
| CCCCN1C(=O)[C@@H](CC(C)C)NC(=O)C12CCN(Cc1ccc(Oc3ccccc3)cc1)CC2 | 130 | 29 |  |  |  |  |  |  |
| CCCCN1C(=O)C(CC2CCCCC2)NC(=O)C12CCN(Cc1ccc(Oc3ccccc3)cc1)CC2.Cl (stereo not drawn) | 28 |  |  | 31 | 337 | 9300 | < 0.2 |  |
| CCCCN1C(=O)C(CC(C)C)NC(=O)C12CCN(Cc1ccc(Oc3ccccc3)cc1)CC2.Cl (stereo not drawn) | 94 | 8.3 | 1.3 |  |  |  |  | 676 |
| CCCCN1C(=O)[C@H](CC(C)C)NC(=O)C12CCN(Cc1ccc(Oc3ccccc3)cc1)CC2 | 84 | 11 |  |  |  |  |  |  |

Second part, led by results:

| IC50 [1] [nM] | IC50 [2] [nM] | bioavailability [6] [%] | SMILES | IC50 [3] [nM] | IC50 [4] [nM] | IC50 (Cytochrome P450 3A4) [nM] | solubility [5] [µg/mL] | IC90 [3] [nM] |
| --- | --- | --- | --- | --- | --- | --- | --- | --- |
| 79 | 28 |  | CCCCN1C(=O)C(CC(C)(C)O)NC(=O)C12CCN(Cc1ccc(Oc3ccccc3)cc1)CC2 (stereo not drawn) |  |  |  |  |  |
| 400 | 68 |  | CCCCN1C(=O)[C@H]([C@H](O)C(C)C)NC(=O)C12CCN(Cc1ccc(Oc3ccccc3)cc1)CC2 |  |  |  |  |  |
|  |  | < 1 | CCCCN1C(=O)[C@@H]([C@H](O)C2CCCCC2)NC(=O)C12CCN(Cc1ccc(Oc3ccccc3)cc1)CC2.Cl | 0.6 | 6 |  | 2.7 |  |
| 210 | 24 |  | CCCCN1C(=O)[C@@H]([C@@H](O)C(C)C)NC(=O)C12CCN(Cc1ccc(Oc3ccccc3)cc1)CC2 |  |  |  |  |  |
| 150 | 53 |  | CCCCN1C(=O)[C@H]([C@@H](O)C(C)C)NC(=O)C12CCN(Cc1ccc(Oc3ccccc3)cc1)CC2 |  |  |  |  |  |
| 33 | 3.5 | < 1 | CCCCN1C(=O)[C@@H]([C@H](O)C(C)C)NC(=O)C12CCN(Cc1ccc(Oc3ccccc3)cc1)CC2.Cl |  |  |  |  |  |
